System: ABCB1
Test: Permeability from apical to basolateral side in dog MDCK2-MDR1 cells expressing ABCB1 at 5 uM after 30 mins in presence of compound 15 by LC-MS/MS analysis
Type: ADME, cell-based, Canis lupus familiaris, MDCK-II
Conditions: MDCK-MDR1, with compound 15 (concentration not stated), read-out: permeability
Summary of the method: (§1)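 MDR1-transfected MDCKII cells (passage 16–42) were seeded at 50,000 cells cm^-2 on Transwell filters and used on day 6. Monolayers were rinsed in DPBS with 10^-2 M HEPES, pH 7.4, at 37 °C. They were preincubated 30 min in 4.3 mg/mL BSA/DPBSH with or without 5×10^-6 M P-gp inhibitor. 5 μM dye was added apically or basolaterally and samples taken after 1 h at 37 °C with nutation. Quantitation was by LC-MS/MS; P_passive is the mean of P_AB and P_BA under full inhibition. Mean ± SD.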
`C[N+]1=c2cc3c(cc2C(C)(C)CC1)=C(c1ccc(C(=O)N2CCCCC2)s1)c1cc2c4c(c1[Se]3)CCCN4CCC2.[Cl-]` gave a Papp A→B at 0.5 h, 5 µM of 0.018 ×10⁻⁶ cm/s.

System: not listed separately
Test: Drug extrusion in human CD8 positive cells assessed as change in mean fluorescence intensity at 5 x 10^-8 M preincubated for 20 mins followed by growth in photosensitizer-free media for 30 mins by flow cytometric analysis relative to control
Type: cell-based
Conditions: 0.5 h, 0.05 µM
Work on `C[N+]1=c2cc3c(cc2C(C)(C)CC1)=C(c1ccc(C(=O)N2CCCCC2)s1)c1cc2c4c(c1[Se]3)CCCN4CCC2.[Cl-]` yielded an Activity of 79.6%.

System: ABCB1
Test: Permeability from apical to basolateral side in dog MDCK2-MDR1 cells expressing ABCB1 at 5 uM after 30 mins in absence of compound 15 by LC-MS/MS analysis
Type: ADME, cell-based, Canis lupus familiaris, MDCK-II
Conditions: MDCK-MDR1, read-out: permeability
Summary of the method: as §1
With `C[N+]1=c2cc3c(cc2C(C)(C)CC1)=C(c1ccc(C(=O)N2CCCCC2)s1)c1cc2c4c(c1[Se]3)CCCN4CCC2.[Cl-]` the Papp A→B at 0.5 h, 5 µM was 0.14 ×10⁻⁶ cm/s.

System: not listed separately
Test: Drug extrusion in SEB-stimulated human CD25 positive cells assessed as mean fluorescence intensity at 5 x 10^-8 M preincubated for 20 mins followed by growth in photosensitizer-free media for 30 mins by flow cytometric analysis relative to control
Conditions: 0.5 h, 0.05 µM
`C[N+]1=c2cc3c(cc2C(C)(C)CC1)=C(c1ccc(C(=O)N2CCCCC2)s1)c1cc2c4c(c1[Se]3)CCCN4CCC2.[Cl-]` gave a Flu intensity of 25000 a.u.

System: ABCB1
Test: Permeability from basolateral to apical side in dog MDCK2-MDR1 cells expressing ABCB1 at 5 uM after 30 mins in presence of compound 15 by LC-MS/MS analysis
Type: ADME, cell-based, Canis lupus familiaris, MDCK-II
Conditions: MDCK-MDR1, with compound 15 (concentration not stated), read-out: permeability
Summary of the method: as §1
`C[N+]1=c2cc3c(cc2C(C)(C)CC1)=C(c1ccc(C(=O)N2CCCCC2)s1)c1cc2c4c(c1[Se]3)CCCN4CCC2.[Cl-]` gave a Papp B→A at 0.5 h, 5 µM of 0.28 ×10⁻⁶ cm/s.

System: ABCB1
Test: Permeability from basolateral to apical side in dog MDCK2-MDR1 cells expressing ABCB1 at 5 uM after 30 mins in absence of compound 15 by LC-MS/MS analysis
Type: ADME, cell-based, Canis lupus familiaris, MDCK-II
Conditions: MDCK-MDR1, read-out: permeability
Summary of the method: as §1
`C[N+]1=c2cc3c(cc2C(C)(C)CC1)=C(c1ccc(C(=O)N2CCCCC2)s1)c1cc2c4c(c1[Se]3)CCCN4CCC2.[Cl-]` showed a Papp B→A at 0.5 h, 5 µM of 6.6 ×10⁻⁶ cm/s.

System: not listed separately
Test: Drug uptake in SEB-stimulated human CD25 positive cells assessed as mean fluorescence intensity at 5 x 10^-8 M preincubated for 20 mins followed by growth in photosensitizer-free media for 30 mins by flow cytometric analysis relative to control
Conditions: 0.5 h, 0.05 µM
Compound `C[N+]1=c2cc3c(cc2C(C)(C)CC1)=C(c1ccc(C(=O)N2CCCCC2)s1)c1cc2c4c(c1[Se]3)CCCN4CCC2.[Cl-]` has a Flu intensity of 33800 a.u.

System: HuT78
Conditions: human, hut78, 0.5 h, 0.075 µM
In the case of `C[N+]1=c2cc3c(cc2C(C)(C)CC1)=C(c1ccc(C(=O)N2CCCCC2)s1)c1cc2c4c(c1[Se]3)CCCN4CCC2.[Cl-]`, the Flu intensity is reported as 33200 a.u.

System: not listed separately
Test: Drug extrusion in human CD3 positive cells assessed as change in mean fluorescence intensity at 5 x 10^-8 M preincubated for 20 mins followed by growth in photosensitizer-free media for 30 mins by flow cytometric analysis relative to control
Type: cell-based
Conditions: 0.5 h, 0.05 µM
Compound `C[N+]1=c2cc3c(cc2C(C)(C)CC1)=C(c1ccc(C(=O)N2CCCCC2)s1)c1cc2c4c(c1[Se]3)CCCN4CCC2.[Cl-]` has an Activity of 52.7%.

System: HuT78
Conditions: human, hut78, 0.5 h, 0.075 µM
Remark: another data set of the same source
Compound `C[N+]1=c2cc3c(cc2C(C)(C)CC1)=C(c1ccc(C(=O)N2CCCCC2)s1)c1cc2c4c(c1[Se]3)CCCN4CCC2.[Cl-]` has a Flu intensity of 20000 a.u.

System: not listed separately
Test: (§2) Phototoxicity human CD4 positive cells co-cultured with GFP expressing human HUT78 cells assessed as cell survival at 7.5 x 10^-8 M preincubated 20 mins in photosensitizer media followed by growth in photosensitizer-free media for 30 mins measured 18 hrs after exposure to 5 J/cm2 irradiation by FACS analysis
Type: cell-based
Conditions: read-out: Survival
Summary of the method: (§3)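 Non-stimulated PBMCs from healthy donors (Ficoll-separated) were mixed 5:1 with GFP-transfected, sorted (>98%) HUT-78 cells. Cells took up 7.5×10^-8 M photosensitizer for 20 min, then spent 30 min in dye-free medium. They were exposed to 5 J cm^-2 light (600 nm LED) with rotation at 180 rpm. Survival was gated by FACS (GFP, CD3, CD4, CD8) 18 h later versus non-irradiated controls. Triplicate; mean ± SEM.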
For `C[N+]1=c2cc3c(cc2C(C)(C)CC1)=C(c1ccc(C(=O)N2CCCCC2)s1)c1cc2c4c(c1[Se]3)CCCN4CCC2.[Cl-]`, the viability at 18 h, 0.075 µM was 0.37%.

System: HuT78
Test: Drug uptake in GFP expressing human HUT78 cells co-cultured with non-stimulated human PBMC cells assessed as change in mean fluorescence intensity at 7.5 x 10^-8 M after 20 mins followed by growth in photosensitizer-free media for 30 mins by flow cytometric analysis relative to control
Type: cell-based
Conditions: hut78, 0.5 h, 0.075 µM
Compound `C[N+]1=c2cc3c(cc2C(C)(C)CC1)=C(c1ccc(C(=O)N2CCCCC2)s1)c1cc2c4c(c1[Se]3)CCCN4CCC2.[Cl-]` has an Activity of 47.1%.

System: not listed separately
Test: Drug extrusion in human CD4 positive cells assessed as change in mean fluorescence intensity at 5 x 10^-8 M preincubated for 20 mins followed by growth in photosensitizer-free media for 30 mins by flow cytometric analysis relative to control
Type: cell-based
Conditions: 0.5 h, 0.05 µM
For `C[N+]1=c2cc3c(cc2C(C)(C)CC1)=C(c1ccc(C(=O)N2CCCCC2)s1)c1cc2c4c(c1[Se]3)CCCN4CCC2.[Cl-]`, the Activity was 54.1%.

System: not listed separately
Test: Drug extrusion in SEB-stimulated human CD25 negative cells assessed as mean fluorescence intensity at 5 x 10^-8 M preincubated for 20 mins followed by growth in photosensitizer-free media for 30 mins by flow cytometric analysis relative to control
Conditions: 0.5 h, 0.05 µM
With `C[N+]1=c2cc3c(cc2C(C)(C)CC1)=C(c1ccc(C(=O)N2CCCCC2)s1)c1cc2c4c(c1[Se]3)CCCN4CCC2.[Cl-]` the Flu intensity was 3900 a.u.

System: HuT78
Test: as §2, with “in” for “human CD4 positive cells co-cultured with”, “HUT78 cells co-cultured with human PBMC” for “HUT78”
Type: functional
Conditions: HuT78, light or radiation study, read-out: Survival
Summary of the method: as §3
Compound `C[N+]1=c2cc3c(cc2C(C)(C)CC1)=C(c1ccc(C(=O)N2CCCCC2)s1)c1cc2c4c(c1[Se]3)CCCN4CCC2.[Cl-]` has a viability at 0.075 µM of 1.24%.

System: not listed separately
Test: N-octanol/water partition coefficient, logP of the compound at 23 degC after 1 hr by HPLC based shake flask method
Type: physicochemical
Conditions: not given
Summary of the method: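 Shake-flask method using 1-octanol: 3–5 min of mixing, then 1 h settling. Equilibration and measurement were at 23 °C, in triplicate.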
For `C[N+]1=c2cc3c(cc2C(C)(C)CC1)=C(c1ccc(C(=O)N2CCCCC2)s1)c1cc2c4c(c1[Se]3)CCCN4CCC2.[Cl-]`, the logP was 3.51.

System: not listed separately
Test: as §2, with “CD3” for “CD4”
Type: cell-based
Conditions: read-out: Survival
Summary of the method: as §3
For `C[N+]1=c2cc3c(cc2C(C)(C)CC1)=C(c1ccc(C(=O)N2CCCCC2)s1)c1cc2c4c(c1[Se]3)CCCN4CCC2.[Cl-]`, the viability at 18 h, 0.075 µM was 4.8%.

System: not listed separately
Test: Drug extrusion in SEB-stimulated human CD25 negative cells assessed as change in mean fluorescence intensity at 5 x 10^-8 M preincubated for 20 mins followed by growth in photosensitizer-free media for 30 mins by flow cytometric analysis relative to control
Conditions: 0.5 h, 0.05 µM
`C[N+]1=c2cc3c(cc2C(C)(C)CC1)=C(c1ccc(C(=O)N2CCCCC2)s1)c1cc2c4c(c1[Se]3)CCCN4CCC2.[Cl-]` showed an Activity of 58.6%.

System: not listed separately
Test: as §2, with “CD8” for “CD4”
Type: cell-based
Conditions: read-out: Survival
Summary of the method: as §3
Compound `C[N+]1=c2cc3c(cc2C(C)(C)CC1)=C(c1ccc(C(=O)N2CCCCC2)s1)c1cc2c4c(c1[Se]3)CCCN4CCC2.[Cl-]` has a viability at 18 h, 0.075 µM of 24.5%.

System: not listed separately
Test: Drug extrusion in SEB-stimulated human CD25 positive cells assessed as change in mean fluorescence intensity at 5 x 10^-8 M preincubated for 20 mins followed by growth in photosensitizer-free media for 30 mins by flow cytometric analysis relative to control
Conditions: 0.5 h, 0.05 µM
Compound `C[N+]1=c2cc3c(cc2C(C)(C)CC1)=C(c1ccc(C(=O)N2CCCCC2)s1)c1cc2c4c(c1[Se]3)CCCN4CCC2.[Cl-]` has an Activity of 37%.

System: ABCB1
Test: Passive permeability in dog MDCK2-MDR1 cells expressing ABCB1 at 5 uM after 30 mins in presence of compound 15 by LC-MS/MS analysis
Type: ADME, cell-based, Canis lupus familiaris, MDCK-II
Conditions: MDCK-MDR1, with compound 15 (concentration not stated), read-out: permeability
Summary of the method: as §1
Work on `C[N+]1=c2cc3c(cc2C(C)(C)CC1)=C(c1ccc(C(=O)N2CCCCC2)s1)c1cc2c4c(c1[Se]3)CCCN4CCC2.[Cl-]` yielded a Papp at 0.5 h, 5 µM of 0.1 ×10⁻⁶ cm/s.

System: not listed separately
Test: Drug uptake in SEB-stimulated human CD25 negative cells assessed as mean fluorescence intensity at 5 x 10^-8 M preincubated for 20 mins followed by growth in photosensitizer-free media for 30 mins by flow cytometric analysis relative to control
Conditions: 0.5 h, 0.05 µM
For `C[N+]1=c2cc3c(cc2C(C)(C)CC1)=C(c1ccc(C(=O)N2CCCCC2)s1)c1cc2c4c(c1[Se]3)CCCN4CCC2.[Cl-]`, the Flu intensity was 9300 a.u.

— ChEMBL document CHEMBL3826914, “Selective photodepletion of malignant T cells in extracorporeal photopheresis with selenorhodamine photosensitizers” (Bioorg Med Chem, 2016)
